Article PMC7703486 (Angewandte Chemie (International ed. in English), 2020)
Like-named read-outs stand apart in the source and are kept apart here.

What was measured:
CDK2/cyclin A = CDK2/cyclin A (Homo sapiens, UniProt P24941); assay: Biochemical assay CDK2/cyclin A
CDK1/cyclin B = CDK1/cyclin B (Homo sapiens, UniProt P06493); assay: Biochemical assay CDK1/cyclin B
CDK1 [1] = biological target: T1, CDK1 (Homo sapiens, UniProt P06493); assay: Immunoblot degradation in Jurkat cells, CDK1; format: cell-based; details: 6 hours
CDK2 [2] = biological target: T2, CDK2 (Homo sapiens, UniProt P24941); assay: Immunoblot degradation in Jurkat cells, CDK2; format: cell-based; details: 6 hours
Procedure, shortened: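 Jurkat cells exposed 6 h to test compound, at 1 μM in the initial degrader screen and otherwise at the indicated concentrations, then CDK2 read by immunoblot. Cereblon dependence was checked with an analogue carrying a methylated glutarimide that cannot engage cereblon, under the same 6 h conditions.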

CDK4 [3] = biological target: T3, CDK4 (Homo sapiens, UniProt P11802); assay: Immunoblot degradation in Jurkat cells, CDK4; format: cell-based; details: 6 hours
CDK5 [4] = biological target: T4, CDK5 (Homo sapiens, UniProt Q00535); assay: Immunoblot degradation in Jurkat cells, CDK5; format: cell-based; details: 6 hours
CDK6 [5] = biological target: T5, CDK6 (Homo sapiens, UniProt Q00534); assay: Immunoblot degradation in Jurkat cells, CDK6; format: cell-based; details: 6 hours
CDK7 = CDK7 (Homo sapiens, UniProt P50613); assay: Immunoblot degradation in Jurkat cells, CDK7; format: cell-based; details: 6 hours
CDK9 = CDK9 (Homo sapiens, UniProt P50750); assay: Immunoblot degradation in Jurkat cells, CDK9; format: cell-based; details: 6 hours
CDK4 [6] = biological target: T3, CDK4; assay: Immunoblot degradation in OVCAR8 cells, CDK4; format: cell-based; details: OVCAR8 cells (Figure S2)
CDK6 [7] = biological target: T5, CDK6; assay: Immunoblot degradation in OVCAR8 cells, CDK6; format: cell-based; details: OVCAR8 cells (Figure S2)
CDK4/cyclin D1 = CDK4/cyclin D1 (Homo sapiens, UniProt P11802); assay: Biochemical assay CDK4/cyclin D1
CDK6/cyclin D1 = CDK6/cyclin D1 (Homo sapiens, UniProt Q00534); assay: Biochemical assay CDK6/cyclin D1
CDK7/cyclin H = CDK7/cyclin H (Homo sapiens, UniProt P50613); assay: Biochemical assay CDK7/cyclin H
CDK9/cyclin T1 = CDK9/cyclin T1 (Homo sapiens, UniProt P50750); assay: Biochemical assay CDK9/cyclin T1
CDK5/p25 = CDK5/p25 (Homo sapiens, UniProt Q00535); assay: Biochemical assay CDK5/p25
Aurora A [8] = biological target: T6, Aurora A (Homo sapiens, UniProt O14965); assay: Biochemical activity assay Aurora A
T6 sequence (O14965 1-403): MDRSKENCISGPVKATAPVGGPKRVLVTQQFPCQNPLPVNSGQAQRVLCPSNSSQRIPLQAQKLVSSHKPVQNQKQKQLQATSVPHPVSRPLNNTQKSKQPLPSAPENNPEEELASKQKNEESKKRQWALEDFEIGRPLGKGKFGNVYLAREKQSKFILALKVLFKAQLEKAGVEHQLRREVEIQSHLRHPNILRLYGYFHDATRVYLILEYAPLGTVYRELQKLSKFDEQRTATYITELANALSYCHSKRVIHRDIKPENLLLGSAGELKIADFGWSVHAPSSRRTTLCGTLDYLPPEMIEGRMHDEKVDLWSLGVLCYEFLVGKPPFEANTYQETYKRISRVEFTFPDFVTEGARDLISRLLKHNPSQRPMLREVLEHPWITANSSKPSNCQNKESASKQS

CRBN = CRBN (Homo sapiens, UniProt Q96SW2); assay: Cellular CRBN engagement assay; format: cell-based
more than 400 kinases = assay: KINOMEscan panel profiling; format: binding; details: 1 μM
CDK2 [9] = biological target: T2, CDK2; assay: KINOMEscan, CDK2; format: binding; details: 1 μM; only CDK with potent inhibition; CDK1 not in panel
CDK2 [10] = biological target: T2, CDK2; assay: Immunoblot degradation in CRBN-null Jurkat cells, CDK2; format: cell-based; details: 6 hours
Procedure, shortened: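 Used to test whether degradation requires cereblon: CRBN-null Jurkat cells treated 6 h with test compound, then CDK2 levels read by immunoblot.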

CDK2 [11] = biological target: T2, CDK2; assay: Pulse-chase SILAC MS proteomics in OVCAR8 cells, CDK2; format: cell-based; details: OVCAR8, 250 nM, 6 hours
CDK5 [12] = biological target: T4, CDK5; assay: Pulse-chase SILAC MS proteomics in OVCAR8 cells, CDK5; format: cell-based; details: OVCAR8, 250 nM, 6 hours
Aurora A [13] = biological target: T6, Aurora A; assay: Pulse-chase SILAC MS proteomics in OVCAR8 cells, Aurora A; format: cell-based; details: OVCAR8, 250 nM, 6 hours
RSK1 (RPS6KA1) = RSK1 (RPS6KA1) (Homo sapiens, UniProt Q15418); assay: Pulse-chase SILAC MS proteomics in OVCAR8 cells, RSK1; format: cell-based; details: OVCAR8, 250 nM, 6 hours
JNK2 (MAPK9) = JNK2 (MAPK9) (Homo sapiens, UniProt P45984); assay: Pulse-chase SILAC MS proteomics in OVCAR8 cells, JNK2; format: cell-based; details: OVCAR8, 250 nM, 6 hours
STK33 = STK33 (Homo sapiens, UniProt Q9BYT3); assay: Pulse-chase SILAC MS proteomics in OVCAR8 cells, STK33; format: cell-based; details: OVCAR8, 250 nM, 6 hours
CDK2 [14] = biological target: T2, CDK2; assay: Immunoblot degradation in OVCAR8 cells, CDK2; format: cell-based; details: 6 hours
CDK5 [15] = biological target: T4, CDK5; assay: Immunoblot degradation in OVCAR8 cells, CDK5; format: cell-based; details: 6 hours
CDK1 [16] = biological target: T1, CDK1; assay: Immunoblot degradation in OVCAR8 cells, CDK1; format: cell-based; details: 6 hours
Aurora A [17] = biological target: T6, Aurora A; assay: Degradation in OVCAR8 cells, Aurora A; format: cell-based; details: OVCAR8, same conditions (Figure S3)
OVCAR8 cells = assay: Growth rate inhibition in OVCAR8 cells; format: cell-based
[18] = read-out: CDK2/cyclin A IC50, Table 1, degraders, tested in duplicate
[19] = read-out: CDK1/cyclin B IC50, Table 1, degraders, tested in duplicate
[20] = read-out: CDK2 IC50, Table 2, w/cyclin A, duplicate
[21] = read-out: CDK1 IC50, Table 2, w/cyclin B, duplicate
[22] = read-out: CDK5 IC50, Table 2, w/p25, duplicate
[23] = read-out: CDK4 IC50, Table 2, w/cyclin D1, duplicate
[24] = read-out: CDK6 IC50, Table 2, w/cyclin D1, duplicate

T1 sequence (P06493 whole entry): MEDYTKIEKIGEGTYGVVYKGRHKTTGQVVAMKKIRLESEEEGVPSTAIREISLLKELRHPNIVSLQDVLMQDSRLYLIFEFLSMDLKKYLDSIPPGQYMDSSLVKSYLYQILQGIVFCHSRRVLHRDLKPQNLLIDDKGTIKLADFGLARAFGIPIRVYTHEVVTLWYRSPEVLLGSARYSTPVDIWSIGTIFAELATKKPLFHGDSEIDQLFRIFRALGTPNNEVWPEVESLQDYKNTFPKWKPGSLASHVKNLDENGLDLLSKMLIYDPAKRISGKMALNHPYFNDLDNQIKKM
CDK1/cyclin B, sequence (P06493 whole entry): as above
CDK1/cyclin B, sequence (P14635 whole entry partner): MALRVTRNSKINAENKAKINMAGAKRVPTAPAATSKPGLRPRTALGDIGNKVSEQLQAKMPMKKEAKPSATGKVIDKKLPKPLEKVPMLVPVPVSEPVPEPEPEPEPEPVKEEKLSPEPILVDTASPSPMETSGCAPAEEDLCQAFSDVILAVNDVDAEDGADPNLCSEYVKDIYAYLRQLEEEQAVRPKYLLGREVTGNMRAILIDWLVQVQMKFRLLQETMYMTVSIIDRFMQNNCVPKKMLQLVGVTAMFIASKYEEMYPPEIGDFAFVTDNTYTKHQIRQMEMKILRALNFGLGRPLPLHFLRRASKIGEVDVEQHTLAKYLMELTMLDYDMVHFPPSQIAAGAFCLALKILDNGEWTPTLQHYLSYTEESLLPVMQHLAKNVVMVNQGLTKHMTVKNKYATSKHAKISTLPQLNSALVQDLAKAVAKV
CDK4/cyclin D1, sequence (P11802 whole entry): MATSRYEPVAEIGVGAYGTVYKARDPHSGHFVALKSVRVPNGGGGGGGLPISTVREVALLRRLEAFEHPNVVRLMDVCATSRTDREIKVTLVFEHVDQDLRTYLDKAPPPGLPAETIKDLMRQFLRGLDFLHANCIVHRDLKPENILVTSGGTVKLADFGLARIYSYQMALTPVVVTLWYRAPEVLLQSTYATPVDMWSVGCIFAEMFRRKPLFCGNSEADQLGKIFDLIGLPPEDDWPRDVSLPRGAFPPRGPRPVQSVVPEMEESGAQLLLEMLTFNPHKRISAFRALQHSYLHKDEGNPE
CDK4/cyclin D1, sequence (P24385 whole entry partner): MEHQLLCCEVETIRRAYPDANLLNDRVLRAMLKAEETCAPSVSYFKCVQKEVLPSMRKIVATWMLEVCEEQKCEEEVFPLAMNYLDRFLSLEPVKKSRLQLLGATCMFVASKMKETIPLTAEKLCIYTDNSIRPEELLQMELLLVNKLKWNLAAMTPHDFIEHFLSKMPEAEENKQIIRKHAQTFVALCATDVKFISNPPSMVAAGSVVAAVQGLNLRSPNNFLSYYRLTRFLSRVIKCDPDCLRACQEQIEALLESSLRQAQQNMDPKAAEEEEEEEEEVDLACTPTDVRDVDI
T3 sequence (P11802 whole entry): as the sequence (P11802 whole entry) above
CDK9/cyclin T1, sequence (P50750 whole entry): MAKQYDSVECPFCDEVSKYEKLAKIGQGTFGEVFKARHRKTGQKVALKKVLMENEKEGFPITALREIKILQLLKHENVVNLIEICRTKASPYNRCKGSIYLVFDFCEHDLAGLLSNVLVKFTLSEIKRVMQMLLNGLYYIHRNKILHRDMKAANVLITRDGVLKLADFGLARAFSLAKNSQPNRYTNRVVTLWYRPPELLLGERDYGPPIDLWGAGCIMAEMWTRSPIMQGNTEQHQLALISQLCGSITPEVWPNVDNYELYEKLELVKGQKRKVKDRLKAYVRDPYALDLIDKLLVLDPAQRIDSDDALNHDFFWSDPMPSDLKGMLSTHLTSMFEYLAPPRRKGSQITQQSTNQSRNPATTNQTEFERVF
CDK9/cyclin T1, sequence (O60563 whole entry partner): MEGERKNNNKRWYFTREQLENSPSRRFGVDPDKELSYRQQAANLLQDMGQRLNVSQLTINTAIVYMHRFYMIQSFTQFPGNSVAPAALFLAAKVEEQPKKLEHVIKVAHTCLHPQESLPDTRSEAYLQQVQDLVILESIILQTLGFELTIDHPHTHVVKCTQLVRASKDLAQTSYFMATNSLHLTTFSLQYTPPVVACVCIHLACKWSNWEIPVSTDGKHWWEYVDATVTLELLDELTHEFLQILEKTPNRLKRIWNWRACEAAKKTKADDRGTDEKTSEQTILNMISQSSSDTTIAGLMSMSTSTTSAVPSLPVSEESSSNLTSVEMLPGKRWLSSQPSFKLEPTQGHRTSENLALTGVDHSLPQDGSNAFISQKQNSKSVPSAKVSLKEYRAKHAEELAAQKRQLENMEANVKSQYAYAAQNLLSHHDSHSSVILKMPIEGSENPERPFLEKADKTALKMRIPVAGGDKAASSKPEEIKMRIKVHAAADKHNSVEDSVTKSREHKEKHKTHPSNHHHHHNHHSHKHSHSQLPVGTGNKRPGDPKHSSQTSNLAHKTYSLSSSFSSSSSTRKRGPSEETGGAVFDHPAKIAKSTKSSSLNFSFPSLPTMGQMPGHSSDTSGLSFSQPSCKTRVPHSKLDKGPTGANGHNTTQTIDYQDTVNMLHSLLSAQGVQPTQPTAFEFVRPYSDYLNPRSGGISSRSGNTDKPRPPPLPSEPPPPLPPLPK
T4 sequence (Q00535 whole entry): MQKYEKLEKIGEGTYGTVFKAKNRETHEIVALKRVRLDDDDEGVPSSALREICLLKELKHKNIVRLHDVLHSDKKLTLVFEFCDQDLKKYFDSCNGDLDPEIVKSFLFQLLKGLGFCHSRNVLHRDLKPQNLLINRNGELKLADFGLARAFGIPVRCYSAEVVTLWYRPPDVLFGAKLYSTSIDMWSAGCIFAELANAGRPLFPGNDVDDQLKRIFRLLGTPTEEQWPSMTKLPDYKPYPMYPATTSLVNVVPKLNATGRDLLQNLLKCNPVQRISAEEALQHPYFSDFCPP
CDK5/p25, sequence (Q00535 whole entry): as above
CDK5/p25, sequence (Q15078 99-307 partner limits assumed): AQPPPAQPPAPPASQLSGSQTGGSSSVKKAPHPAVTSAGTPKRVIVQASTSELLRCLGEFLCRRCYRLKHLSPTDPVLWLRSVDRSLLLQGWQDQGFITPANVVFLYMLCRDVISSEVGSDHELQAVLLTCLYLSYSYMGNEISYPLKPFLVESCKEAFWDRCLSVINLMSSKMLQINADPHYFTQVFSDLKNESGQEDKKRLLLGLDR
CDK7/cyclin H, sequence (P50613 whole entry): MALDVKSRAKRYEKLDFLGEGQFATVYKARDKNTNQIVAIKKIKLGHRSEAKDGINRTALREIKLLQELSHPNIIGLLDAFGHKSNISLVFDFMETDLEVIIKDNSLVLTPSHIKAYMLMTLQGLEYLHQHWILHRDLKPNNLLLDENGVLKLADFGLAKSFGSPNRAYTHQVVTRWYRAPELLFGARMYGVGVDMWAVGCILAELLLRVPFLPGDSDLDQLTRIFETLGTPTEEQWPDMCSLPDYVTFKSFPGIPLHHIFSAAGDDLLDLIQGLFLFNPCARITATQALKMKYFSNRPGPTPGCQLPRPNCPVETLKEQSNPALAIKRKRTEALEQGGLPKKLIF
CDK7/cyclin H, sequence (P51946 whole entry partner): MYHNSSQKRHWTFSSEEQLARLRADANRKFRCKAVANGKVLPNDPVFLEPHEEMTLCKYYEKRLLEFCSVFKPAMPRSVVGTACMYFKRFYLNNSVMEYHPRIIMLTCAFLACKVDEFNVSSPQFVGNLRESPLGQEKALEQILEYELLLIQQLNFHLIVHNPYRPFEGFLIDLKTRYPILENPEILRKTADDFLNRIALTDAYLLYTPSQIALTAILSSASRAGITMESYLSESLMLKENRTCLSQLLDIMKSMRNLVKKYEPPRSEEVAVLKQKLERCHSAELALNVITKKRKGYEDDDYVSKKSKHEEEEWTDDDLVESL
T5 sequence (Q00534 whole entry): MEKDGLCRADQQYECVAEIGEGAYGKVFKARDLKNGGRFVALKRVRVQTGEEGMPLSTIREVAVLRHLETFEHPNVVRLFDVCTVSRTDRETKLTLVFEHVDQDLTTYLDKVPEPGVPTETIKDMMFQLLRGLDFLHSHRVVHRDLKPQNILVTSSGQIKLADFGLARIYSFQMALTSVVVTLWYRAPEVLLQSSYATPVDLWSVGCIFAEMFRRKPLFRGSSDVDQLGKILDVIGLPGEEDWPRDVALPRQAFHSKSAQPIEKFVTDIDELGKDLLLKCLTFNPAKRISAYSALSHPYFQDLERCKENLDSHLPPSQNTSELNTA
CDK6/cyclin D1, sequence (Q00534 whole entry): as above
CDK6/cyclin D1, sequence (P24385 whole entry partner): as the sequence (P24385 whole entry partner) above
CDK9, sequence (P50750 whole entry): as the sequence (P50750 whole entry) above
CDK7, sequence (P50613 whole entry): as the sequence (P50613 whole entry) above

## NC(=O)c1c(F)cccc1Nc1nc(NC2CCN(S(=O)(=O)CCNC(=O)CCOCCOCCOCCOCCOc3cccc4c3C(=O)N(C3CCC(=O)NC3=O)C4=O)CC2)ncc1Br (stereo not drawn) [TMX-1111]
CDK2/cyclin A; [18]
  IC50: 6.4 nM
CDK1/cyclin B; [19]
  IC50: 9.5 nM

## NC(=O)c1c(F)cccc1Nc1nc(NC2CCN(S(=O)(=O)CCNC(=O)CCOCCOCCOc3cccc4c3C(=O)N(C3CCC(=O)NC3=O)C4=O)CC2)ncc1Br (stereo not drawn) [TMX-1128]
CDK2/cyclin A; [18]
  IC50: 4.9 nM
CDK1/cyclin B; [19]
  IC50: 11.6 nM

## NC(=O)c1c(F)cccc1Nc1nc(NC2CCN(S(=O)(=O)CCNC(=O)CCOCCOCCOCCOCCOCCOCCOCCOCCOc3cccc4c3C(=O)N(C3CCC(=O)NC3=O)C4=O)CC2)ncc1Br (stereo not drawn) [TMX-1146]
CDK2/cyclin A; [18]
  IC50: 7.3 nM
CDK1/cyclin B; [19]
  IC50: 15.5 nM

## NC(=O)c1c(F)cccc1Nc1nc(NC2CCN(S(=O)(=O)CCNC(=O)CCCCCCCCOc3cccc4c3C(=O)N(C3CCC(=O)NC3=O)C4=O)CC2)ncc1Br (stereo not drawn) [TMX-1160]
CDK2/cyclin A; [18]
  IC50: 28.7 nM
CDK1/cyclin B; [19]
  IC50: 8.5 nM
CDK1 [1]; 1 μM
  CDK1 degradation: no CDK1 degradation was observed
CDK2 [2]; 1 μM
  CDK2 degradation: induced CDK2 degradation
CDK4 [3]; immunoblot (Figure 2B)
  CDK4 degradation: potently degraded
CDK5 [4]; immunoblot (Figure 2B)
  CDK5 degradation: potently degraded
CDK6 [5]; immunoblot (Figure 2B)
  CDK6 degradation: potently degraded
CDK7; immunoblot (Figure 2B)
  CDK7 degradation: not degraded
CDK9; immunoblot (Figure 2B)
  CDK9 degradation: not degraded
CDK4 [6]
  CDK4 degradation: not degraded
CDK6 [7]
  CDK6 degradation: not degraded

## NC(=O)c1c(F)cccc1Nc1nc(NC2CCN(S(=O)(=O)CCNC(=O)CCCCCCCOc3cccc4c3C(=O)N(C3CCC(=O)NC3=O)C4=O)CC2)ncc1Br (stereo not drawn) [TMX-1162]
CDK2/cyclin A; [18]
  IC50: 17.1 nM
CDK1/cyclin B; [19]
  IC50: 8.5 nM
CDK1 [1]; 1 μM
  CDK1 degradation: no CDK1 degradation was observed
CDK2 [2]; 1 μM
  CDK2 degradation: induced CDK2 degradation

## NC(=O)c1c(F)cccc1Nc1nc(NC2CCN(S(=O)(=O)CCNC(=O)CCCCCOc3cccc4c3C(=O)N(C3CCC(=O)NC3=O)C4=O)CC2)ncc1Br (stereo not drawn) [TMX-1169]
CDK2/cyclin A; [18]
  IC50: 20.5 nM
CDK1/cyclin B; [19]
  IC50: 31 nM

## CS(=O)(=O)N1CCC(Nc2ncc(Br)c(Nc3cccc(F)c3C(N)=O)n2)CC1 [TMX-2039]
CDK2/cyclin A; Figure 1
  enzymatic IC50 CDK2: low nanomolar
CDK1/cyclin B; Figure 1
  enzymatic IC50 CDK1: low nanomolar
CDK4/cyclin D1; Figure 1
  enzymatic IC50 CDK4: low nanomolar
CDK6/cyclin D1; Figure 1
  enzymatic IC50 CDK6: low nanomolar
CDK7/cyclin H; Figure 1
  enzymatic IC50 CDK7: low nanomolar
CDK9/cyclin T1; Figure 1
  enzymatic IC50 CDK9: low nanomolar

## NC(=O)c1c(F)cccc1Nc1nc(Nc2ccc(S(=O)(=O)NCCOCCOCCOCCOCCNc3cccc4c3C(=O)N(C3CCC(=O)NC3=O)C4=O)cc2)ncc1Br (stereo not drawn) [TMX-2138]
CDK2/cyclin A; read-out: CDK2/cyclin A IC50, Table 3, duplicate
  IC50: 10.9 nM
CDK1/cyclin B; read-out: CDK1/cyclin B IC50, Table 3, duplicate
  IC50: 8.7 nM
CDK5/p25; read-out: CDK5/p25 IC50, Table 3, duplicate
  IC50: 7 nM
CDK4/cyclin D1; read-out: CDK4/cyclin D1 IC50, Table 3, duplicate
  IC50: 901 nM
CDK6/cyclin D1; read-out: CDK6/cyclin D1 IC50, Table 3, duplicate
  IC50: 465 nM
CDK7/cyclin H; read-out: CDK7/cyclin H IC50, Table 3, duplicate
  IC50: 286 nM
CDK9/cyclin T1; read-out: CDK9/cyclin T1 IC50, Table 3, duplicate
  IC50: 25.7 nM

## Cc1cc(S(=O)(=O)NCCOCCOCCOCCOCCNc2cccc3c2C(=O)N(C2CCC(=O)NC2=O)C3=O)ccc1Nc1ncc(Br)c(Nc2cccc(F)c2C(N)=O)n1 (stereo not drawn) [TMX-2172]
CDK2/cyclin A
  IC50: 6.5 nM
CDK1/cyclin B
  IC50: 20.3 nM
CDK5/p25
  IC50: 6.8 nM
CDK4/cyclin D1
  IC50: 7390 nM
CDK6/cyclin D1
  IC50: 2220 nM
CDK7/cyclin H
  IC50: 2620 nM
CDK9/cyclin T1
  IC50: 2640 nM
Aurora A [8]
  IC50: 205 nM
CRBN
  IC50: 46.9 nM
More than 400 kinases
  number of kinases with >99% inhibition compared to DMSO: 14
CDK2 [9]
  CDK2 inhibition in KINOMEscan: potent inhibition
CDK1 [1]; 250 nM
  CDK1 degradation: not affected
CDK2 [2]; 250 nM
  CDK2 degradation: induced CDK2 degradation
CDK4 [3]; 250 nM, immunoblot
  CDK4 degradation: not affected
CDK5 [4]; immunoblot (Figure 3A)
  CDK5 degradation: retained the ability to degrade CDK5
CDK6 [5]; 250 nM, immunoblot
  CDK6 degradation: not affected
CDK7; 250 nM, immunoblot
  CDK7 degradation: not affected
CDK9; 250 nM, immunoblot
  CDK9 degradation: not affected
CDK2 [10]
  CDK2 degradation: no CDK2 degradation was detected
CDK2 [11]
  CDK2 degradation (proteomics): effectively degraded
CDK5 [12]
  CDK5 degradation (proteomics): effectively degraded
Aurora A [13]
  Aurora A degradation (proteomics): effectively degraded
RSK1 (RPS6KA1)
  degree of degradation of RSK1 (RPS6KA1) (proteomics): relatively weak
JNK2 (MAPK9)
  degree of degradation of JNK2 (MAPK9) (proteomics): relatively weak
STK33
  degree of degradation of STK33 (proteomics): relatively weak
CDK2 [14]
  CDK2 degradation: degraded in a dose dependent manner
CDK5 [15]
  CDK5 degradation: degraded in a dose dependent manner
CDK1 [16]
  CDK1 degradation: remained intact
Aurora A [17]
  concentration needed to achieve observable Aurora A degradation: 5 µM
OVCAR8 cells
  growth rate inhibitory effect: strong growth rate inhibitory effects
OVCAR8 cells; 72 hours
  growth rate inhibitory potency relative to non-degrading control ZXH-7035: approximately 8.5 fold

## Cc1cc(S(N)(=O)=O)ccc1Nc1ncc(Br)c(Nc2cccc(F)c2C(N)=O)n1 [TMX-3010]
CDK2/cyclin A; benchmarked to CDK2 IC50 value
  discrimination for inhibiting CDK1, CDK2, and CDK5 over CDK4 and CDK6: hundred-fold
CDK2/cyclin A; [20]
  IC50: 0.7 nM
CDK1/cyclin B; [21]
  IC50: 1.2 nM
CDK5/p25; [22]
  IC50: 0.9 nM
CDK4/cyclin D1; [23]
  IC50: 135 nM
CDK6/cyclin D1; [24]
  IC50: 84.1 nM

## NC(=O)c1c(F)cccc1Nc1nc(Nc2ccc(S(N)(=O)=O)cc2)ncc1Br [TMX-3013]
CDK2/cyclin A; [20]
  IC50: < 0.5 nM
CDK1/cyclin B; [21]
  IC50: 0.9 nM
CDK5/p25; [22]
  IC50: 0.5 nM
CDK4/cyclin D1; [23]
  IC50: 24.5 nM
CDK6/cyclin D1; [24]
  IC50: 15.6 nM
